Test results as given in paper PMC10354499 (RSC Advances, 2023).

Legend:
CT-DNA relative to BSA = assay: Relative stability constant ln; settings: natural logarithm of ratio of CT-DNA to BSA binding constants
Method in brief: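 KDNA: CT-DNA (0–8 μM) was titrated against 20 μM test compound in PBS with ~2% (v/v) DMSO final. Mixtures were incubated 10 min and read by UV-vis, with DNA absorbance cancelled in the reference. KDNA was the slope/intercept ratio of [DNA]/(εa−εf) vs [DNA] (Wolfe–Shimer). KBSA: 0–10 μM compound was added to 6 μM BSA in PBS pH 7.2, 10 min at 25 °C, A280 read, Benesi–Hildebrand fit.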

[1] = Selective toxicity, MTT assay in HEK-293 cells; format: cell-based, human; settings: human, HEK-293 cells
Method in brief: (§1)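 HEK-293 cells were grown in DMEM with 10% FBS, 1% penicillin–streptomycin, 1% L-glutamine and 2.5% HEPES. Cells were seeded at 15 000 cells/well, held 24 h (37 °C, 5% CO2), then exposed to test compound for 24 h. MTT (5 mg mL−1 in PBS) plus medium was added for 4 h, then aspirated, and formazan was dissolved in DMSO. Absorbance was read at 570/690 nm; percentage viability by formula, triplicate.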

HEK-293 cells = assay: Selective toxicity, MTT assay in HEK-293 cells; format: cell-based, human; settings: at respective MCF-7 IC50 concentration, 24 hours, MTT
Method in brief: as §1

MCF-7 cells = settings: read-out: IC50 (MCF-7); known breast cancer antineoplastic drug; cited from earlier work

Row | Compound | ln(KDNA/KBSA) (CT-DNA relative to BSA) | viability at 24 h [1] [%] | cell viability (HEK-293) (HEK-293 cells) [%] | IC50 (MCF-7 cells) [µM]
1 | CC1(C)CC(=O)C2=C(C1)Oc1ncnc(Nc3ccccc3)c1C2c1ccccc1F (centres unmarked) [Compound 3a, 5-(2-Fluorophenyl)-8,8-dimethyl-4-(phenylamino)-5,7,8,9-tetrahydro-6H-chromeno[2,3-d]pyrimidin-6-one] | lowest | 96.6 | – | –
2 | CC1(C)CC(=O)C2=C(C1)Oc1ncnc(Nc3cccc(-[c-]4cccc4)c3)c1C2c1ccccc1F.[Fe+2].c1cc[cH-]c1 (centres unmarked) [Compound 3j, 4-((3-Ferrocenylphenyl)amino)-5-(2-fluorophenyl)-8,8-dimethyl-5,7,8,9-tetrahydro-6H-chromeno[2,3-d]pyrimidin-6-one] | highest | – | 107.43 | –
3 | CC[C@]1(O)C[C@@H]2CN(CCc3c([nH]c4ccccc34)[C@@](C(=O)OC)(c3cc4c(cc3OC)N(C)[C@H]3[C@@](O)(C(=O)OC)[C@H](OC(C)=O)[C@]5(CC)C=CCN6CC[C@]43[C@@H]65)C2)C1 [Vinoblastine, vinblastine] | – | – | – | 10.2 ± 0.39
